Results reported in publication PMC6023675 (Journal of molecular biology, 2018).

Legend:
E. coli 70S ribosomes = assay: Competition binding assay with BODIPY-labeled erythromycin; conditions: ratio of KDapp versus CLM; listed as L-histidyl analogue
In short: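 E. coli 70S ribosomes (25 nM) preincubated with BODIPY-erythromycin (4 nM) for 30 min at 25°C in 20 mM HEPES-KOH pH 7.5, 50 mM NH₄Cl, 10 mM Mg acetate, 0.05% Tween-20. Test compound was added at 0.1 μM to 1 mM, then incubated 2 h to equilibrium. Fluorescence polarization was read to give apparent KD by competition.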

[1] = test system: cell-free translation of firefly luciferase in E. coli S30 cell extract; type: biochemical; conditions: 30 μM inhibitor
In short: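 In vitro transcribed firefly luciferase mRNA (100 ng) was translated in E. coli S30 extract at 37°C for 30 min with test compound at 30 μM final. Luciferase activity was read with Steady-Glo substrate. Reactions were run in triplicate; error bars are confidence interval (α = 0.05).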

[2] = test system: ribosome translating synthetic ORF […]; assay: Primer extension inhibition; type: biochemical; conditions: 100 μM antibiotic, with or without mupirocin 50 μM, ORF MFKAFKNIIRTRTL

N[C@@H](Cc1c[nH]cn1)C(=O)N[C@H](CO)[C@H](O)c1ccc([N+](=O)[O-])cc1 [His-CAM (1)]
Affinity for the ribosome relative to CLM (fold higher) (E. coli 70S ribosomes): 10 fold

O=C(N[C@H](CO)[C@H](O)c1ccc([N+](=O)[O-])cc1)C(Cl)Cl [CLM, chloramphenicol]
Inhibition of firefly luciferase synthesis (in words) [1]: near-complete inhibition

C=C[C@]1(C)C[C@@H](OC(=O)CS[C@@H]2C[C@H]3CC[C@@H](C2)N3C)[C@]2(C)[C@H](C)CC[C@]3(CCC(=O)[C@H]32)[C@@H](C)[C@@H]1O [retapamulin (RET), retapamulin]
Site of antibiotic-induced translation arrest (toe-printing) [2]: arrests the ribosome at the start codon
